# Experimental data reported in ChEMBL document CHEMBL2311431, “Synthesis and biological evaluation of some 5-arylidene-2-(1,3-thiazol-2-ylimino)-1,3-thiazolidin-4-ones as dual anti-inflammatory/antimicrobial agents” (Bioorg Med Chem, 2013).
# pIC50: −log10 of the molar value.
# What was measured:
# Pseudomonas aeruginosa [1] = experiment: Antibacterial activity against Pseudomonas aeruginosa ATCC 27853 after 24 hr by microdilution test; assay type: functional; settings: ATCC 27853, 24 h
# In short: (§1)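 Broth microdilution in LB medium, about 1.0×10^4 cfu per well; compounds from 1 mg/ml stocks in 5% DMSO. Incubated 24 h. MIC is the lowest concentration with no visible growth under a binocular microscope. Run in duplicate, repeated three times.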
# Escherichia coli [2] = experiment: Antibacterial activity against Escherichia coli ATCC 35210 after 24 hr by microdilution test; assay type: functional; settings: ATCC 35210, 24 h; in short: as §1
# Mus musculus [3] = experiment: Acute toxicity in AKR mouse up to 0.5 mmol/kg, ip; assay type: organism-based; settings: in vivo
# Listeria monocytogenes [4] = experiment: Bactericidal activity against Listeria monocytogenes NCTC 7973 after 72 hrs by serial subcultivation method; assay type: functional; settings: NCTC 7973, 72 h
# Mus musculus [5] = experiment: Antiinflammatory activity in AKR mouse assessed as inhibition of carrageenan-induced paw edema at 0.01 mmol/kg, ip measured after 3.5 hrs of carrageenan-challenge; assay type: functional
# In short: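 AKR mice of both sexes (pregnant females excluded), 6-10 per group, fasted during the experiment. Edema induced by intradermal 0.05 mL of 2% carrageenin into the right hind paw. Compound given at 0.01 mmol/kg ip, suspended in water with Tween-80, at the same time as carrageenin.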
# Aspergillus niger [6] = experiment: Fungicidal activity against Aspergillus niger ATCC 6275 after 72 hrs by serial subcultivation method; assay type: functional; settings: ATCC 6275, 72 h
# Listeria monocytogenes [7] = experiment: Antibacterial activity against Listeria monocytogenes NCTC 7973 after 24 hr by microdilution test; assay type: functional; settings: NCTC 7973, 24 h; in short: as §1
# Aspergillus niger [8] = experiment: Antifungal activity against Aspergillus niger ATCC 6275 after 72 hrs by serial dilution technique; assay type: functional; settings: ATCC 6275, 72 h
# In short: (§2)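 Serial dilution in malt broth; compounds from 1 mg/ml stocks in 5% DMSO; 72 h at 28 °C. MIC is the lowest concentration with no visible growth under a binocular microscope. Run in duplicate, repeated three times.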
# Micrococcus flavus [9] = experiment: Antibacterial activity against Micrococcus flavus ATCC 10240 after 24 hr by microdilution test; assay type: functional; settings: ATCC 10240, 24 h; in short: as §1
# Penicillium ochrochloron [10] = experiment: Fungicidal activity against Penicillium ochrochloron ATCC 9112 after 72 hrs by serial subcultivation method; assay type: functional; settings: ATCC 9112, 72 h
# Staphylococcus aureus [11] = experiment: Antibacterial activity against Staphylococcus aureus ATCC 6538 after 24 hr by microdilution test; assay type: functional; settings: ATCC 6538, 24 h; in short: as §1
# Aspergillus flavus [12] = experiment: Fungicidal activity against Aspergillus flavus ATCC 9643 after 72 hrs by serial subcultivation method; assay type: functional; settings: ATCC 9643, 72 h
# Staphylococcus aureus [13] = experiment: Bactericidal activity against Staphylococcus aureus ATCC 6538 after 72 hrs by serial subcultivation method; assay type: functional; settings: ATCC 6538, 72 h
# Bacillus cereus [14] = experiment: Bactericidal activity against Bacillus cereus clinical isolate after 72 hrs by serial subcultivation method; assay type: functional
# Penicillium ochrochloron [15] = experiment: Antifungal activity against Penicillium ochrochloron ATCC 9112 after 72 hrs by serial dilution technique; assay type: functional; settings: ATCC 9112, 72 h; in short: as §2
# Bacillus cereus [16] = experiment: Antibacterial activity against Bacillus cereus clinical isolate after 24 hr by microdilution test; assay type: functional; in short: as §1
# Talaromyces funiculosus [17] = experiment: Antifungal activity against Penicillium funiculosum ATCC 36839 after 72 hrs by serial dilution technique; assay type: functional; settings: ATCC 36839, 72 h; in short: as §2
# Pseudomonas aeruginosa [18] = experiment: Bactericidal activity against Pseudomonas aeruginosa ATCC 27853 after 72 hrs by serial subcultivation method; assay type: functional; settings: ATCC 27853, 72 h
# Glycine max = experiment: (§3) Inhibition of soybean lipoxygenase assessed as inhibition of sodium linolate conversion to 13-hydroperoxylinoleic acid after 4 mins by spectrophotometry
# [19] = as §3; parameters: species or system Glycine max; settings: read-out: IC50
# Escherichia coli [20] = experiment: Bactericidal activity against Escherichia coli ATCC 35210 after 72 hrs by serial subcultivation method; assay type: functional; settings: ATCC 35210, 72 h
# Trichoderma viride [21] = experiment: Fungicidal activity against Trichoderma viride IAM 5061 after 72 hrs by serial subcultivation method; assay type: functional; settings: IAM 5061, 72 h
# Aspergillus flavus [22] = experiment: Antifungal activity against Aspergillus flavus ATCC 9643 after 72 hrs by serial dilution technique; assay type: functional; settings: ATCC 9643, 72 h; in short: as §2
# Aspergillus fumigatus [23] = experiment: Antifungal activity against Aspergillus fumigatus after 72 hrs by serial dilution technique; assay type: functional; in short: as §2
# Talaromyces funiculosus [24] = experiment: Fungicidal activity against Penicillium funiculosum ATCC 36839 after 72 hrs by serial subcultivation method; assay type: functional; settings: ATCC 36839, 72 h
# Aspergillus fumigatus [25] = experiment: Fungicidal activity against Aspergillus fumigatus after 72 hrs by serial subcultivation method; assay type: functional
# Micrococcus flavus [26] = experiment: Bactericidal activity against Micrococcus flavus ATCC 10240 after 72 hrs by serial subcultivation method; assay type: functional; settings: ATCC 10240, 72 h
# Trichoderma viride [27] = experiment: Antifungal activity against Trichoderma viride IAM 5061 after 72 hrs by serial dilution technique; assay type: functional; settings: IAM 5061, 72 h; in short: as §2
# [28] = biological target: T1, Prostaglandin G/H synthase 1 (Ovis aries) (UniProt P05979); experiment: Inhibition of ovine COX1 assessed as inhibition of PGF2a production by enzyme immunoassay; parameters: concentration or dose not given beside the values; settings: concentration not given here
# T1 sequence (whole entry): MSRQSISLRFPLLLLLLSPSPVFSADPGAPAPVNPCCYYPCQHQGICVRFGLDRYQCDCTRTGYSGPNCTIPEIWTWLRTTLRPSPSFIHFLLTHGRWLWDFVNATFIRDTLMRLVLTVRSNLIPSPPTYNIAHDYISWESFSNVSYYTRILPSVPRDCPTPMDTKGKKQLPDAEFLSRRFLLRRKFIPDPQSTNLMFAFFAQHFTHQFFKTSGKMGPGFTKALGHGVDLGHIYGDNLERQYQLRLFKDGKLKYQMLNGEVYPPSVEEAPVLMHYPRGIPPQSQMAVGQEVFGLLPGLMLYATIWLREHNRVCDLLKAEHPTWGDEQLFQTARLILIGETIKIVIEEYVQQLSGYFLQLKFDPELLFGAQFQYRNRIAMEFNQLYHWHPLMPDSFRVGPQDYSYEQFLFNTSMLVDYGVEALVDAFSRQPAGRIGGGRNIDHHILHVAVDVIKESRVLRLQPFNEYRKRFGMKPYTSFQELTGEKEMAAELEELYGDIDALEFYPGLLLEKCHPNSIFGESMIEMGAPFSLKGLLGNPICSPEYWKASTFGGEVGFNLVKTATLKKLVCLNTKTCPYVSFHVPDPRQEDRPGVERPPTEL
# In short: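 Ovine COX-1 from a commercial screening kit, tested with 0.1 µM arachidonic acid, which is below the saturating level. COX-derived PGH2 is reduced by SnCl2 to PGF2a, quantified by enzyme immunoassay with a broad prostaglandin antibody. At least triplicate.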
Structure (SMILES),MIC (Pseudomonas aeruginosa [1]),MIC (Escherichia coli [2]),Activity (Mus musculus [3]),MBC (Listeria monocytogenes [4]),inhibition in vivo at 10 µmol/kg (Mus musculus [5]),MFC (Aspergillus niger [6]),MIC (Listeria monocytogenes [7]),MIC (Aspergillus niger [8]),MIC (Micrococcus flavus [9]),MFC (Penicillium ochrochloron [10]),MIC (Staphylococcus aureus [11]),MFC (Aspergillus flavus [12]),MBC (Staphylococcus aureus [13]),MBC (Bacillus cereus [14]),MIC (Penicillium ochrochloron [15]),MIC (Bacillus cereus [16]),MIC (Talaromyces funiculosus [17]),MBC (Pseudomonas aeruginosa [18]),pIC50 [19],MBC (Escherichia coli [20]),other results
O=C1N/C(=N\c2nccs2)S/C1=C\c1cccc(F)c1,24.6 µM,32.7 µM,Non-toxic,98.2 µM,56.6%,65.4 µM,81.9 µM,32.7 µM,65.4 µM,65.4 µM,32.7 µM,65.4 µM,65.4 µM,32.7 µM,32.7 µM,24.6 µM,32.7 µM,32.7 µM,4.05,65.4 µM,inhibition (Glycine max): 72%; MFC (Trichoderma viride [21]): 65.4 µM; MIC (Aspergillus flavus [22]): 32.7 µM; MIC (Aspergillus fumigatus [23]): 32.7 µM; MFC (Talaromyces funiculosus [24]): 65.4 µM; MFC (Aspergillus fumigatus [25]): 49.1 µM; MBC (Micrococcus flavus [26]): 81.9 µM; MIC (Trichoderma viride [27]): 32.7 µM; inhibition [28]: 42%
O=C1N/C(=N\c2nccs2)S/C1=C\c1ccc(F)cc1,32.7 µM,32.7 µM,Non-toxic,98.2 µM,65.6%,65.4 µM,81.9 µM,32.7 µM,65.4 µM,65.4 µM,32.7 µM,81.9 µM,65.4 µM,32.7 µM,32.7 µM,24.6 µM,32.7 µM,65.4 µM,< 3.82,65.4 µM,inhibition (Glycine max): 35%; MFC (Trichoderma viride [21]): 65.4 µM; MIC (Aspergillus flavus [22]): 65.4 µM; MIC (Aspergillus fumigatus [23]): 49.1 µM; MFC (Talaromyces funiculosus [24]): 65.4 µM; MFC (Aspergillus fumigatus [25]): 65.4 µM; MBC (Micrococcus flavus [26]): 81.9 µM; MIC (Trichoderma viride [27]): 32.7 µM; inhibition [28]: 44%
O=C1N/C(=N\c2nccs2)S/C1=C\c1ccc(Br)cc1,27.3 µM,27.3 µM,Non-toxic,54.6 µM,42.2%,27.3 µM,27.3 µM,13.7 µM,27.3 µM,27.3 µM,13.7 µM,27.3 µM,27.3 µM,54.6 µM,13.7 µM,20.5 µM,20.5 µM,54.6 µM,4.18,54.6 µM,MFC (Trichoderma viride [21]): 27.3 µM; MIC (Aspergillus flavus [22]): 13.7 µM; MIC (Aspergillus fumigatus [23]): 13.7 µM; MFC (Talaromyces funiculosus [24]): 27.3 µM; MFC (Aspergillus fumigatus [25]): 27.3 µM; MBC (Micrococcus flavus [26]): 54.6 µM; MIC (Trichoderma viride [27]): 13.7 µM; inhibition [28]: 67%
Cc1csc(/N=C2\NC(=O)/C(=C/c3ccc(Cl)cc3)S2)n1,30 µM,120 µM,Non-toxic,60 µM,42%,15.2 µM,30 µM,15.2 µM,30 µM,15.2 µM,120 µM,15.2 µM,240 µM,30 µM,7.6 µM,30 µM,7.6 µM,120 µM,4.12,240 µM,MFC (Trichoderma viride [21]): 15.2 µM; MIC (Aspergillus flavus [22]): 15.2 µM; MIC (Aspergillus fumigatus [23]): 15.2 µM; MFC (Talaromyces funiculosus [24]): 15.2 µM; MFC (Aspergillus fumigatus [25]): 15.2 µM; MBC (Micrococcus flavus [26]): 60 µM; MIC (Trichoderma viride [27]): 7.6 µM; inhibition [28]: 74%
